CHRM5 antagonist: human M5 muscarinic receptor antagonists, primary screen, CHO cells, Fluo-8 calcium fluorescence; Muscarinic acetylcholine receptor M5 (Homo sapiens), P08912; AID 624040, 2012; CHO-hM5 cells, ACh EC80; inhibition, % at 3 µM; 360,000 tested, 0.59% active;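 active means inhibition above a per-plate cutoff, the mean of that plate's test compounds plus 3 SD, cut at about 27% in these data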;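 further: 0% = acetylcholine EC80 with DMSO and 100% = DMSO without agonist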
Target sequence (P08912 whole entry, looked up): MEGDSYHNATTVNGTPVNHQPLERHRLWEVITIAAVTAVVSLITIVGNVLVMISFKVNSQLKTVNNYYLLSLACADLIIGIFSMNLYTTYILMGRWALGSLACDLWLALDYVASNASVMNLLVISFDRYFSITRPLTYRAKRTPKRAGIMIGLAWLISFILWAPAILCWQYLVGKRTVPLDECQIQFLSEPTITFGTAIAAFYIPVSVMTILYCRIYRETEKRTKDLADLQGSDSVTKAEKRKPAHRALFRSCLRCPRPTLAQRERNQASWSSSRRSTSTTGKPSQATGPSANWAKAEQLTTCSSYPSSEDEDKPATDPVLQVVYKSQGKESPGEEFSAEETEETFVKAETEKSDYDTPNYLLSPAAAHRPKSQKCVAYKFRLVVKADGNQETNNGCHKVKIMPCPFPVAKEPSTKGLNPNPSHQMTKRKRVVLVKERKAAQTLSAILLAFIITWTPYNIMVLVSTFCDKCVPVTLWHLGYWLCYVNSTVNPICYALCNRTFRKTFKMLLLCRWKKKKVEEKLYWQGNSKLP
CHRM1 antagonist: human M1 muscarinic receptor antagonists, primary screen, CHO-K1 cells, Fluo-8 calcium fluorescence, 1536-well; Muscarinic acetylcholine receptor M1 (Homo sapiens), P11229; CHO-K1 hM1, ACh EC80 antagonist; inhibition, % at 3 µM; 360,000 tested, 1.3% active; AID 588852, 2011;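 active means percent inhibition above its own plate's cutoff, namely the mean of that plate's compound wells plus 3 SD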;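 further: peak over basal fluorescence ratio during 140 s after agonist addition; 0% = ACh EC80 plus DMSO and 100% = DMSO alone without agonist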
M1 PAM: human M1 muscarinic receptor positive allosteric modulators, primary screen, CHO-K1 cells, Fluo-8 calcium fluorescence, 1536-well; Muscarinic acetylcholine receptor M1 (Homo sapiens), P11229; CHO-K1 hM1, ACh EC20; 0% = ACh EC20, 100% = maximal ACh; activation, % at 3 µM; 360,000 tested, 0.088% active; in the data active means activation above about 19%, passing the limit was not always enough
M5 ag: human M5 muscarinic receptor agonists, primary screen, CHO-K1 cells, Fluo-8 calcium fluorescence; Muscarinic acetylcholine receptor M5 (Homo sapiens), P08912; CHO-K1 hM5 cells; 0% DMSO wells, 100% maximal acetylcholine response; activation, % at 3 µM; 360,000 tested, 0.19% active;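 active means activation above the run's mean over test compounds plus 3 SD, cut at about 23% in these data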;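 further: signal is peak over basal fluorescence ratio across the kinetic read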
CHRM1 agonist: human M1 muscarinic receptor agonists, primary screen, Fluo-8 calcium fluorescence, CHO-K1 cells, HTS. Muscarinic acetylcholine receptor M1 (Homo sapiens), P11229. CHO-K1 hM1, agonist mode; 0% DMSO, 100% acetylcholine EC100. activation, % at 3 µM. 360,000 tested, 0.33% active. AID 588814, 2011;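 active means activation above the run's mean compound activation plus 3 SD, cut at about 16% in these data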;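 further: peak over basal fluorescence ratio within a 140 s kinetic read after compound addition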
M5 PAM: human M5 muscarinic receptor positive allosteric modulators, primary screen, CHO-K1 cells, Fluo-8 calcium fluorescence; CHO-K1 hM5, ACh EC20 PAM; 0% = ACh EC20, 100% = ACh EC100; Muscarinic acetylcholine receptor M5 (Homo sapiens), P08912; activation, % at 3 µM; AID 624038, 2012; 360,000 tested, 0.3% active;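 active means activation above the run cutoff, the mean activation of all test compounds plus 3 SD, cut at about 18% in these data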
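system = human M5 receptor in CHO-K1 cells | compound = one concentration, 3 µM final (nominal) | schedule = Post-acetylcholine fluorescence recording 140 s | signal = Fluo-8 calcium dye fluorescence, kinetic read | benchmarks = low control EC20 acetylcholine (0%), high control EC100 acetylcholine (100%) | repeats = singlicate, one well per test compound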
* hit, by the source's call; . = no result given. In the library only some 2% were active in any assay of this set; here they are far more common.

SMILES	CHRM5 antagonist	CHRM1 antagonist	M1 PAM	M5 ag	CHRM1 agonist	M5 PAM
COc1ccc(/C=C/CN2CCCC(CCC(=O)NCc3ccc(F)c(F)c3)C2)cc1 (stereo not given)	7.2	84.3*	-31.8	-9.8	-13.6	-11.9
COc1ccc2[nH]cc(CCNC(=O)/C=C/[C@H]3O[C@@H](n4cnc5c(NC(=O)c6ccccc6)ncnc54)[C@H](O)[C@@H]3O)c2c1	-2.7	16.7	-5.3	4.2	-0.8	-3.8
COc1cccc(NC(=O)CN2C(=O)NC(Cc3c[nH]c4ccccc34)C2=O)c1 (stereo not given)	13.3	-8.2	6.7	-2.4	-1.3	-0.2
CCNc1nc(NC(C)(C)C)nc(N2CCCCC2)n1	60.7*	85.7*	-27.9	-10.1	-10.6	-22.0
O=C(Cc1ccc(S(=O)(=O)N2CCOCC2)s1)N1CCN(S(=O)(=O)c2ccccc2[N+](=O)[O-])CC1	23.1	31.6*	-14.5	-4.8	-4.1	-11.1
COc1ccccc1S(=O)(=O)N(C)C[C@H]1Oc2ncc(Br)cc2C(=O)N([C@H](C)CO)C[C@H]1C	-1.6	-7.6	8.7	-0.9	-8.4	1.3
CCOc1ccccc1CN1CCCC(CNS(=O)(=O)c2ccc(OC)cc2)C1 (stereo not given)	13.1	37.6*	-37.0	-8.5	-13.6	-5.2
O=C1CSC(c2ccccn2)N1c1ccc(F)cc1F (stereo not given)	-3.1	-3.5	6.7	-0.4	-4.4	3.5
CC(O)(c1cccc(F)c1)c1nc(-c2cccc(C(F)(F)F)c2)cs1 (stereo not given)	5.5	-1.0	-7.0	-0.4	-3.7	-2.6
Cc1ccc(S(=O)(=O)N(C)c2ccc(OCC(=O)Nc3nc4ccccc4s3)cc2)cc1	31.2*	16.1	-9.5	-0.3	-3.1	-15.7
CN(C)CCC1Sc2ccccc2Oc2ccccc21 (stereo not given)	22.6	47.9*	-22.1	-14.6	-4.0	-49.0
COCCNC(=O)C(c1ccc(F)cc1)N(C(=O)CCC(=O)Nc1ccccn1)c1ccc(C)cc1 (stereo not given)	29.4*	-2.4	7.3	1.4	-5.0	13.4
CC(C)NC(=O)Cn1nnc(-c2ccccc2)c1COc1ccc2ccccc2c1	2.3	-5.3	2.7	0.5	-1.7	-3.0
O=C(CNC(=O)c1ccco1)N/N=C/c1cc(Br)ccc1O	-1.5	-24.3	10.9	-1.1	0.8	1.4
CCCOc1ccc(C(=O)NC(=S)NNC(=O)c2c(-c3ccccc3)noc2C)cc1	16.4	62.1*	-23.2	19.5	96.9*	-16.4
CCN(CC)C1CCN(C(=O)c2cc(COc3ccccc3SC)on2)C1 (stereo not given)	0.1	56.1*	-17.4	-7.5	0.8	1.1
O=C(NNC(=S)NC(=O)c1ccccc1[N+](=O)[O-])c1ccccc1[N+](=O)[O-]	-7.3	-2.2	8.9	3.6	-4.4	5.2
COc1ccc(Cl)cc1NC(=O)C(OC)c1ccccc1 (stereo not given)	-1.4	-9.1	9.7	-8.6	-5.4	9.5
O=C(/C=C/c1ccccc1)CC(O)(c1ccccc1)C(F)(F)C(F)F (stereo not given)	6.6	37.6*	-22.2	-5.9	-8.4	-9.5
CCCCCc1nc2sc3c(c2c(=O)n1NC(=O)c1ccc([N+](=O)[O-])cc1)CC(C)(C)OC3	33.9*	21.2	-22.7	0.4	-3.6	-15.9
CCc1cccc(NC(=O)CC2Oc3ccccc3NC2=O)c1 (stereo not given)	4.3	-11.0	4.2	-2.0	-2.5	-7.6
COc1ccc(Nc2nc3ccccc3s2)cc1	-3.8	-2.2	-1.4	-4.4	-12.2	-0.2
CN1C(=O)/C(=C\c2ccc(N(C)C)cc2)OC1=S	23.9	38.8*	-21.8	95.6*	53.3*	-15.0
O=C1C=C(OCCF)CC(c2ccccc2C(F)(F)F)O1 (stereo not given)	-1.7	.	.	-2.1	.	1.3
CC[N+](CC)(CC#Cc1ccccc1)CC(=O)c1ccc(Cl)cc1	6.6	35.5*	-24.7	-9.0	-12.3	-12.8
SMILES	CHRM5 antagonist	CHRM1 antagonist	M1 PAM	M5 ag	CHRM1 agonist	M5 PAM
OC[C@H]1O[C@@H](n2cnc3c(NCc4ccco4)ncnc32)[C@H](O)[C@@H]1O	6.3	-13.7	-14.6	45.0*	35.2*	-17.0
O=C(NCC(c1cccs1)N1CCOCC1)c1ccccc1NS(=O)(=O)c1cccc([N+](=O)[O-])c1 (stereo not given)	0.3	-1.5	4.8	3.7	-1.6	-0.7
CNC(=S)N1N=C(c2ccc(OC)cc2)CC1c1ccccc1Cl (stereo not given)	8.5	34.5*	-21.7	-3.9	-7.7	-9.3
C[C@H]1CN(C2CCCCC2)C(=O)[C@@H]1CC(=O)Nc1ccc(Br)cc1	-8.7	-20.9	11.1	0.0	-4.4	2.8
Cc1nc(-c2ccc(Cl)cc2)sc1C1(C)CC(c2ccc(OC(F)(F)F)cc2)=NO1 (stereo not given)	8.0	-0.7	-0.1	2.9	-2.5	2.9
Cc1cccn2c(=O)nc(SCC(=O)N3CCCCC3)nc12	9.4	-2.9	2.7	-1.6	-2.0	-7.0
CN(C)CCCN1c2ccc(O)cc2Sc2ccc(Cl)cc21	55.8*	99.8*	-30.7	-1.1	-4.1	-19.9
CC(C)Cn1cc(-c2cccc3nccn23)cn1	2.1	-6.7	4.7	-0.6	-5.1	-0.9
COC(=O)C(NC(=O)C(NC(=O)C1CCC(C)CC1)C(C)C)C(C)C (stereo not given)	-7.6	-27.8	3.6	-3.1	-5.0	3.3
CN(Cc1ccccc1)CC(O)CN(C)Cc1ccccc1	11.3	5.2	-5.3	-7.9	18.4*	-11.7
O=C(OCc1ccc(Br)cc1)c1cccc(S(=O)(=O)N2CCCC2)c1	-1.9	0.1	0.3	-3.1	-3.7	-2.0
O=C(Nc1ccc(OC(F)F)c(Cl)c1)c1cccc(OC(F)F)c1	39.6*	19.5	-15.0	-5.1	-3.8	-21.8
C[C@H](NC(=O)c1nc[nH]c1C(=O)NCC(=O)OCc1ccccc1)c1ccccc1	13.1	31.4*	-18.5	3.3	-1.5	-32.4
O=C(c1ccc(OC2CCN(C/C=C/c3ccccc3)CC2)cc1)N1CCCCC1	3.5	29.5*	-13.9	-6.5	-5.8	-11.9
CCN(CC)CCOC(c1ccccc1)c1ccc(C)cc1 (stereo not given)	75.2*	96.3*	-25.8	-7.8	-7.2	-18.9

Source: PubChem BioAssay
